Compound activity as filed in PubChem BioAssay.
TbMetRS inhib: Trypanosoma brucei MetRS inhibition | purified T. brucei MetRS, ATP depletion, Kinase-Glo luminescence | inhibition, % at 11.9 µM | hit rate 0.4% among 360,000 | AID 624268;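 active = inhibition above a per-plate cutoff of the control wells' mean inhibition plus 3 SD, cut at about 5.5% in these data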;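 note: 0% = DMSO wells median and 100% = median of wells with control inhibitor compound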
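System: purified T. brucei MetRS enzyme / Detection: Kinase-Glo luciferase luminescence reporting remaining unconsumed ATP / Medium: HEPES buffer with MgCl2, KCl, DTT, spermine, BSA, pyrophosphatase / Replication: singlicate, one well per compound / Evaluation: percent inhibition relative to median high and low control wells / Schedule: 2 h aminoacylation at 25 °C after 15 min preincubation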
HNF4A DNA FP: change in binding of human HNF4 alpha to DNA | HNF4a-FITC DNA binding, fluorescence polarization, 1 h | activity change, % at 10 µM | hit rate 0.3% among 360,000 | AID 1224865; in the data active = activity change above about 30%, passing the limit was not always enough
Rpn11 inh: blocks the human proteasome subunit Rpn11; hit rate 0.59% among 360,000; AID 588493; human 26S proteasome, Ub4-pepOG fluorescence polarization; 20S core pre-blocked with epoxomicin; inhibition, % at 20 µM;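 active = inhibition at 20 µM, scaled to each plate's controls, above about 33%, limit read from the data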
PREPL inh: human PREPL enzyme inhibition; recombinant PREPL, fluorescence polarization activity-based probe; inhibition, % at 5.96 µM; hit rate 0.68% among 320,000; AID 2751; in the data active = inhibition above about 43%;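 note: 0% = enzyme with DMSO and 100% = wells lacking enzyme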
CSN inh: CSN deneddylation inhibition; Q92905; Purified CSN, SCF-Nedd8-OG deneddylation, fluorescence polarization; inhibition, % at 12.5 µM; hit rate 0.38% among 360,000;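 active = pattern-corrected inhibition above about 35%, with an unprinted fluorescence ratio check between 0.5 and 1.5, limit read from the data, passing the limit was not always enough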;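 note: 0% = enzyme with substrate and 100% = substrate without enzyme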
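assay system = purified human Csn5 enzyme expressed in HEK293T cells | amount = 0.24 nM enzyme | buffer or medium = Tris/NaCl/DTT buffer, pH 7.5 | reagent = 10 nM SCFSkp2-Nedd8OG | compound = one concentration, 12.5 µM, 0.25% DMSO | times = 90 min reaction at room temperature | signal = FP | read-out basis = % inhibition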
Neddyl block: blocks human cullin neddylation. P61081+Q13564. TR-FRET cullin neddylation, biochemical. inhibition, % at 25 µM. hit rate 0.58% among 360,000; in the data active = inhibition above about 36%
Rpn11 inh conf: confirmation of human proteasome Rpn11 inhibitors; shares compounds with Rpn11 inh; purified human 26S proteasome, Ub4-pepOG fluorescence polarization; proteasome pretreated with epoxomicin; inhibition, % at 20 µM; hit rate 29% among 1,900; AID 602318
MMP-2 counter: blocks human MMP-2, flagging nonselective RPN11 hits; AID 602330; shares compounds with Rpn11 inh; inhibition, % at 20 µM; recombinant MMP-2, FRET peptide cleavage fluorescence; hit rate 4% among 1,900;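 note: human MMP-2 activated beforehand with APMA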
Target sequence (P08253 whole entry, looked up): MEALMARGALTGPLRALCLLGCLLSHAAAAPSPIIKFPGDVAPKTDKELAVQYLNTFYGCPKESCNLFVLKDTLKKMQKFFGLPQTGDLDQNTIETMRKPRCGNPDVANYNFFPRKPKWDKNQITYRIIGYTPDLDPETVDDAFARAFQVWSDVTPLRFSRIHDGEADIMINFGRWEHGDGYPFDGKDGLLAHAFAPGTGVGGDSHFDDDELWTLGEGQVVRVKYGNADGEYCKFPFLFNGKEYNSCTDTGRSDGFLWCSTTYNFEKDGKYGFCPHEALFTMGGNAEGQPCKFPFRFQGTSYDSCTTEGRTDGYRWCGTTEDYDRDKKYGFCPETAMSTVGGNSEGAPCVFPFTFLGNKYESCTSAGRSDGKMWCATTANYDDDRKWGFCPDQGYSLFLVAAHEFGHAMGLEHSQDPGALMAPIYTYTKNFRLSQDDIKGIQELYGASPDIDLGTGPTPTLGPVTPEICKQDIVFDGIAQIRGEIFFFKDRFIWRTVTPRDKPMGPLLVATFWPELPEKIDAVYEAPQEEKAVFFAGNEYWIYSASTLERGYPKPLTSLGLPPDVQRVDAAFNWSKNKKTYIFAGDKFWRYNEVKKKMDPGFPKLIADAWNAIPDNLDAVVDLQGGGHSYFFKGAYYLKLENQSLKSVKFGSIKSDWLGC
Thrombin inh: counter-screen for RPN11 inhibitors: inhibition of bovine thrombin | shares compounds with Rpn11 inh | bovine thrombin cleavage of Ub4-pepOG, fluorescence polarization | inhibition, % at 20 µM | hit rate 13% among 1,900;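 active = mean inhibition at least 40% at 20 µM, or signal 3 deviations below plate average, so some actives read negative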;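 note: plate controls were thrombin with DMSO for no effect and buffer wells lacking thrombin for full effect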
* hit, by the source's call; i = inactive; . = no result shown. Rows were chosen to be rich in hits. Some 2.4% of all compounds tested hit in one or more screens of this group. Cut-off read from the data, not from the text of the source, unless noted: active = inhibition above about 40%; inactive = the rest.

SMILES	TbMetRS inhib	HNF4A DNA FP	Rpn11 inh	PREPL inh	CSN inh	Neddyl block	Rpn11 inh conf	MMP-2 counter	Thrombin inh
O=C1NC(=S)S/C1=C\c1cc2ccccc2nc1N1CCCCC1	0	13	54*	-7	6	-18	74*	11	46*
COc1ccc2nc(C)cc(SCC(=O)N/N=C/c3c(OC)ccc4ccccc34)c2c1	0	17	51*	1	44*	.	10	-43	6
O=C(N=Nc1c(O)[nH]c2ccc([N+](=O)[O-])cc12)c1cc(-c2ccccc2Cl)nc2ccccc12	0	0	37*	-5	3	0	-22	-10	-32
CCCSC1=N/C(=C\C=C\c2ccco2)C(=O)S1	0	-15	81*	-10	59	4	4	34	7
COc1cc(/C=C2/C(=O)NN(c3ccccc3)C2=O)cc(Br)c1O	-2	0	48*	-2	13	-8	55*	13	52*
N#C/C(=C\c1cccc(O)c1)C(=O)N1CCCCC1	0	-3	2	-5	-3	8	.	.	.
CCOCCCNC(=O)/C(C#N)=C/c1ccc([N+](=O)[O-])o1	1	0	37*	-32	6	7	18	-31	18
Cc1cc(C)cc(CC(=O)N2CCC2(C)C(=O)NS(=O)(=O)c2ccc(Br)cc2)c1 (centres undefined)	0	0	-2	.	0	5	.	.	.
CSCCC(NC(=O)c1ccco1)C(=O)OC(C)C(=O)NC(=O)NC1CCCCC1 (centres undefined)	0	-42	95*	2	-2	2	-3	6	0
Cn1c(N)c(C(=O)COC(=O)c2cc(-c3ccccc3)nc3ccccc23)c(=O)n(Cc2ccccc2)c1=O	1	20	45*	-7	-1	-111	33	2	20
CN(CCC#N)C(=O)COC(=O)c1c2c(nc3ccccc13)/C(=C/c1ccco1)CC2	0	-11	71*	15	45	13	45*	30	25
Brc1cnc2nc(SC/C=C/c3ccccc3)[nH]c2c1	-1	2	-6	-5	-3	3	.	.	.
COCCNC(=S)N/N=C(\C)c1ccc(O)cc1	0	1	-2	0	4	-2	.	.	.
COC(=O)c1cncn1Cc1ccccc1	0	-5	-4	.	0	-7	.	.	.
O=C(CSc1nnc2c(n1)[nH]c1ccc(F)cc12)OCc1ccccc1	1	0	89*	-5	-7	-15	-5	7	-10
COc1ccc(C(=O)Nc2nc3nc(-c4ccccc4)cc(=O)n3[nH]2)cc1	0	-26	69*	.	2	3	-4	4	-22
CC1(C(=O)NS(=O)(=O)c2ccccc2C(F)(F)F)CCN1C(=O)CCC1CCCC1 (centres undefined)	0	0	-7	.	0	2	.	.	.
Cn1cccc1CC(=O)NNC(=O)Nc1ccc(Cl)cc1	0	-1	3	-1	-2	10	.	.	.
CCCCCCCCN1[C@@H](CC(=O)OC)c2cc(F)ccc2S1(=O)=O	0	3	56*	-1	1	4	10	-9	5
Cc1ccc(NC(=O)COC(=O)COc2cccc3c2OC(C)(C)C3)cc1S(=O)(=O)N1CCOCC1	0	0	-1	1	-3	1	.	.	.
CC(C)C(=O)OCC(=O)NCc1ccccc1Cl	0	3	0	3	-6	1	.	.	.
COc1ccc2nc(N3C(=O)/C(=C/c4ccc(Cl)cc4)NC3=S)sc2c1	0	-2	77*	.	18	3	56*	-22	25
COc1ccc(OC)c(NC(=O)NNC(=O)COc2ccc([N+](=O)[O-])cc2)c1	0	1	8	12	-2	-34	.	.	.
CC(SCc1ccc(C(=O)O)o1)c1ccc(C(=O)O)o1 (centres undefined)	-1	2	143*	6	0	-7	-8	-30	-8
O=C(OCc1ccccc1)N1CCc2ccccc21	1	3	-6	7	-2	7	.	.	.
SMILES	TbMetRS inhib	HNF4A DNA FP	Rpn11 inh	PREPL inh	CSN inh	Neddyl block	Rpn11 inh conf	MMP-2 counter	Thrombin inh
C#CCOCCOCCOCCNc1nc(N2CCN(C(=O)CCCCCCCCCCNC(=O)[C@@H](CCC(=O)O)n3cc(CCCCCN)nn3)CC2)nc(N2CCN(C(=O)CCCCCCCCCCNC(=O)[C@H](CCCCN)n3cc(C[C@@H](C)CC)nn3)CC2)n1	0	5	-1	31	4	-4	.	.	.
Cc1ccc(N2C(=O)c3cccc4c([N+](=O)[O-])ccc(c34)C2=O)c2cccnc12	-1	-9	-8	-4	0	.	.	.	.
COc1ccc(/C=N/NC(=O)c2ccc(-c3ccccc3)cc2)cc1O	0	-2	2	13	-6	28	.	.	.
COc1cccc(-c2cc(C(=O)Nc3cc(C)on3)no2)c1	-1	-5	59*	8	8	-13	31	32	-7
N#C/C(=C\c1c(N(Cc2ccccc2)Cc2ccccc2)nc2ccccn2c1=O)C(N)=O	0	3	-6	-2	0	-7	.	.	.
CCCc1nc2ccc(C)cn2c1Cc1ccsc1	-1	5	-8	.	-3	11	.	.	.
COc1ccc(S(=O)(=O)N(C)CC(=O)NCc2ccco2)cc1OC	-1	0	-4	-1	4	1	.	.	.
O=[N+]([O-])c1ccc(Sc2cccc3cccnc23)c([N+](=O)[O-])c1	-1	-4	71*	19	-2	-10	57*	-11	0
COc1ccc(NC2CCCN(C(=O)c3cn(C)c4ccccc34)C2)cc1 (centres undefined)	0	-1	-3	5	-3	9	.	.	.
CCc1ccccc1NC(=O)/C(C#N)=C/c1ccc(Sc2ccccc2)o1	0	3	6	-8	-4	4	.	.	.
CCOc1ccc(OCCCC(=O)Nc2nc3ccccc3[nH]2)cc1	1	2	-2	-11	-3	-3	.	.	.
Cc1csc(NC(=O)CSc2nc3sc(C)c(C)c3c(=O)[nH]2)n1	-1	21	53*	-12	20	-60	44*	-5	29
Cc1cc(C)cc(Nc2nc3ccccc3c(=O)[nH]2)c1	4	-1	5	5	-6	8	.	.	.
